Active and inactive are the calls of the source. The rule behind the calls is not given here.
Key:
[1] = test system: HeLa; test: Cytotoxicity against human HeLa cells at 10 ug/ml after 4 hrs by MTT assay; type: functional, cell-based
Procedure, shortened: (§1)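 MTT assay in 96-well plates, 10^4 cells per well, attached overnight. Cells were exposed to compound diluted in medium from 10 mg/mL DMSO stocks (vehicle control 0.2% DMSO) at 37 °C, 5% CO2, for 4 h, then changed to fresh DMEM. MTT (0.5 mg/mL) was added for 3 h at 37 °C in the dark. Formazan was dissolved in DMSO and read at 540 nm; results given as inhibitory rate.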

[2] = test system: MDA-MB-231; test: Cytotoxicity against human MDA-MB-231 cells at 10 ug/ml after 4 hrs by MTT assay; type: functional; procedure, shortened: as §1

`COc1cccc2c1C(=O)/C(=C(\CO)[C@@H]1OC(=O)C[C@H]1C)O2` [PHOTINIDE A] was tested, and the Activity [1] was “inactive” and the Activity [2] was 24.4%.
In the case of `COc1cccc2c1C(=O)/C(=C(/CO)[C@@H]1OC(=O)C[C@H]1C)O2` [PHOTINIDE B], the Activity [1] is reported as “inactive” and the Activity [2] is reported as 24.2%.
`COc1cccc2c1C(=O)[C@@]1(O2)O[C@]1(CO)[C@@H]1OC(=O)C[C@H]1C` was tested, and the Activity [1] was “inactive” and the Activity [2] was “Active”.
In the case of `C[C@@H]1CC(=O)O[C@H]1/C(CO)=C1\Oc2cccc(O)c2C1=O` [PHOTINIDE C], the Activity [1] is reported as “inactive” and the Activity [2] is reported as 23.1%.
For `COc1cccc2c1C(=O)[C@]1(O2)O[C@@]1(CO)[C@@H]1OC(=O)C[C@H]1C`, the Activity [1] was “inactive” and the Activity [2] was 24.6%.
With `C[C@@H]1CC(=O)O[C@H]1/C(CO)=C1/Oc2cccc(O)c2C1=O` [PHOTINIDE D] the Activity [1] was “inactive” and the Activity [2] was 24.4%.
